# Columns and labels:
# Type in all cases: functional
# [1] = system: MOLT-4; test: Growth inhibition of human MOLT4 cells incubated for 48 hrs by sulforhodamine B assay; settings: MOLT-4, 48 h
# How it was run: (§1)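 NCI 60-line screen. Cells in RPMI-1640 with 5% FBS and 2 mM L-glutamine, preincubated 24 h, then time-zero plates TCA-fixed. Compounds from DMSO stocks given at five final concentrations (100, 10, 1.0, 0.1, 0.01 µM) for 48 h at 37 °C, 5% CO2. Cells fixed with 10% TCA, SRB-stained, read at 515 nm. GI50 is the concentration giving 50% lower net protein increase versus control.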
# [2] = system: SR; test: Growth inhibition of human SR cells incubated for 48 hrs by sulforhodamine B assay; how it was run: as §1
# [3] = system: A549; test: Growth inhibition of human A549/ATCC cells incubated for 48 hrs by sulforhodamine B assay; settings: A549, 48 h; how it was run: as §1
# [4] = system: EKVX; test: Growth inhibition of human EKVX cells incubated for 48 hrs by sulforhodamine B assay
# How it was run: (§2)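 NCI five-dose SRB assay (100, 10, 1.0, 0.1, 0.01 µM) with 48 h exposure in RPMI-1640 with 5% FBS and 2 mM L-glutamine. Cells fixed with TCA and stained with SRB, read at 515 nm. GI50 is the concentration where [(Ti−Tz)/(C−Tz)]×100 = 50.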
# [5] = system: HOP-92; test: Growth inhibition of human HOP92 cells incubated for 48 hrs by sulforhodamine B assay; settings: HOP-92, 48 h
# How it was run: (§3)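 Five-dose NCI SRB assay at 100, 10, 1.0, 0.1 and 0.01 μM for 48 h at 37 °C, 5% CO2. Medium was RPMI-1640 with 5% FBS and 2 mM glutamine. Time-zero plates were TCA-fixed at compound addition, A515 read after SRB staining. GI50 was solved from [(Ti−Tz)/(C−Tz)]×100 = 50. Values beyond the tested range are given as > or <.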
# [6] = system: NCI-H23; test: Growth inhibition of human NCI-H23 cells incubated for 48 hrs by sulforhodamine B assay; settings: NCI-H23, 48 h; how it was run: as §3
# [7] = system: NCI-H460; test: Growth inhibition of human NCI-H460 cells incubated for 48 hrs by sulforhodamine B assay; settings: NCI-H460, 48 h; how it was run: as §3
# [8] = system: NCI-H522; test: Growth inhibition of human NCI-H522 cells incubated for 48 hrs by sulforhodamine B assay; settings: NCI-H522, 48 h; how it was run: as §1
# [9] = system: HCT-15; test: Growth inhibition of human HCT15 cells incubated for 48 hrs by sulforhodamine B assay; settings: HCT-15, 48 h; how it was run: as §1
# [10] = system: SW-620; test: Growth inhibition of human SW620 cells incubated for 48 hrs by sulforhodamine B assay; settings: SW-620, 48 h
# How it was run: (§4)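 NCI-60 panel cells grown in RPMI-1640 with 5% FBS and 2 mM L-glutamine, preincubated 24 h at 37 °C/5% CO2. Time-zero plates were TCA-fixed at compound addition. DMSO stocks were diluted in medium and tested at five final concentrations (100, 10, 1.0, 0.1, 0.01 µM) for 48 h. Cells were TCA-fixed, stained with SRB and read at 515 nm. GI50 = 50% lower net protein increase versus control.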
# [11] = system: SF-295; test: Growth inhibition of human SF295 cells incubated for 48 hrs by sulforhodamine B assay; settings: SF-295, 48 h; how it was run: as §3
# [12] = system: SNB-19; test: Growth inhibition of human SNB19 cells incubated for 48 hrs by sulforhodamine B assay; settings: SNB-19, 48 h; how it was run: as §4
# [13] = system: SNB-75; test: Growth inhibition of human SNB75 cells incubated for 48 hrs by sulforhodamine B assay; settings: SNB-75, 48 h; how it was run: as §1
# [14] = system: LOX IMVI; test: Growth inhibition of human LOXIMVI cells incubated for 48 hrs by sulforhodamine B assay; how it was run: as §3
# [15] = system: M14; test: Growth inhibition of human M14 cells incubated for 48 hrs by sulforhodamine B assay; settings: M14, 48 h; how it was run: as §3
# [16] = system: MDA-MB-435; test: Growth inhibition of human MDA-MB-435 cells incubated for 48 hrs by sulforhodamine B assay; settings: MDA-MB-435, 48 h; how it was run: as §3
# [17] = system: UACC-257; test: Growth inhibition of human UACC257 cells incubated for 48 hrs by sulforhodamine B assay; settings: UACC-257, 48 h; how it was run: as §4
# [18] = system: OVCAR-3; test: Growth inhibition of human OVCAR3 cells incubated for 48 hrs by sulforhodamine B assay; settings: OVCAR-3, 48 h; how it was run: as §3
# [19] = system: OVCAR-5; test: Growth inhibition of human OVCAR5 cells incubated for 48 hrs by sulforhodamine B assay; settings: OVCAR-5, 48 h; how it was run: as §1
# [20] = system: NCI/ADR-RES; test: Growth inhibition of human NCI/ADR-RES cells incubated for 48 hrs by sulforhodamine B assay; how it was run: as §1
# [21] = system: ACHN; test: Growth inhibition of human ACHN cells incubated for 48 hrs by sulforhodamine B assay; how it was run: as §1
# [22] = system: RXF 393; test: Growth inhibition of human RXF393 cells incubated for 48 hrs by sulforhodamine B assay; settings: RXF 393, 48 h; how it was run: as §3
# [23] = system: SN12C; test: Growth inhibition of human SN12C cells incubated for 48 hrs by sulforhodamine B assay; how it was run: as §4
# [24] = system: PC-3; test: Growth inhibition of human PC3 cells incubated for 48 hrs by sulforhodamine B assay; settings: PC-3, 48 h; how it was run: as §3
# [25] = system: MCF7; test: Growth inhibition of human MCF7 cells incubated for 48 hrs by sulforhodamine B assay; settings: MCF7, 48 h; how it was run: as §1
# [26] = system: Hs-578T; test: Growth inhibition of human Hs578T cells incubated for 48 hrs by sulforhodamine B assay; how it was run: as §3
# [27] = system: BT-549; test: Growth inhibition of human BT549 cells incubated for 48 hrs by sulforhodamine B assay; settings: BT-549, 48 h; how it was run: as §2
# [28] = system: MDA-MB-468; test: Growth inhibition of human MDA-MB-468 cells incubated for 48 hrs by sulforhodamine B assay; settings: MDA-MB-468, 48 h; how it was run: as §3
# [29] = system: Staphylococcus aureus; test: Antibacterial activity against methicillin-resistant Staphylococcus aureus ATCC 43300 after 24 hrs by resazurin dye based microdilution assay; settings: ATCC 43300, 24 h
# How it was run: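 Broth microdilution in Mueller Hinton broth, inoculum 5 × 10^5 – 8 × 10^5. Compound stocks diluted in MHB with 5% DMSO and 0.1% Tween 80. Incubation 24 h at 35-37 °C. MIC is the lowest concentration with visible growth inhibition and/or by resazurin (1 mg/mL) read-out. Gentamicin as control. Run in duplicate, replicated at least three times.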
# [30] = read-out: LC50 (the source's name)
structure (smiles),measurement,setting,value
COc1ccc(C(=O)/C=C/c2cccc(Nc3ccnc4cc(Cl)ccc34)c2)cc1,GI50,[1],2900 nM
same,CC50,[1]; [30],> 100000 nM
same,GI50,[2],490 nM
same,CC50,[2]; [30],> 100000 nM
same,GI50,[3],2780 nM
same,LC50 (concentration giving 50% net cell kill),[3],> 100000 nM
same,GI50,[4],1750 nM
same,LC50,[4],> 100000 nM
same,GI50,[5],1090 nM
same,LC50 (concentration giving 50% net cell kill),[5],> 100000 nM
same,GI50,[6],1490 nM
same,CC50,[6]; [30],> 100000 nM
same,GI50,[7],2230 nM
same,CC50,[7]; [30],> 100000 nM
same,GI50,[8],1880 nM
same,CC50,[8]; [30],> 100000 nM
same,GI50,[9],2040 nM
same,CC50,[9]; [30],> 100000 nM
same,GI50,[10],1980 nM
same,CC50,[10]; [30],> 100000 nM
same,GI50,[11],690 nM
same,CC50,[11]; [30],> 100000 nM
same,GI50,[12],2260 nM
same,CC50,[12]; [30],> 100000 nM
same,GI50,[13],1510 nM
same,CC50,[13]; [30],> 100000 nM
same,GI50,[14],1580 nM
same,CC50,[14]; [30],> 100000 nM
same,GI50,[15],1600 nM
same,CC50,[15]; [30],> 100000 nM
same,GI50,[16],2130 nM
same,CC50,[16]; [30],> 100000 nM
same,GI50,[17],2070 nM
same,CC50,[17]; [30],> 100000 nM
same,GI50,[18],1690 nM
same,CC50,[18]; [30],> 100000 nM
same,GI50,[19],2600 nM
same,CC50,[19]; [30],> 100000 nM
same,GI50,[20],1160 nM
same,CC50,[20]; [30],> 100000 nM
same,GI50,[21],1730 nM
same,CC50,[21]; [30],> 100000 nM
same,GI50,[22],1820 nM
same,CC50,[22]; [30],> 100000 nM
same,GI50,[23],1300 nM
same,CC50,[23]; [30],> 100000 nM
same,GI50,[24],2510 nM
same,CC50,[24]; [30],> 100000 nM
same,GI50,[25],1820 nM
same,CC50,[25]; [30],> 100000 nM
same,GI50,[26],3180 nM
same,CC50,[26]; [30],> 100000 nM
same,GI50,[27],1870 nM
same,CC50,[27]; [30],> 100000 nM
same,GI50,[28],580 nM
same,CC50,[28]; [30],> 100000 nM
same,MIC,[29],> 1000 µg/mL

# — ChEMBL document CHEMBL4038284, “Synthesis of novel quinoline-based 4,5-dihydro-1H-pyrazoles as potential anticancer, antifungal, antibacterial and antiprotozoal agents” (Eur J Med Chem, 2017)
